Converted amounts (≈) assume the structure as drawn.
Key:
Format in all cases: functional
Bacillus spizizenii [1] = assay: Antibacterial activity against Bacillus subtilis ATCC 6633 after 24 to 48 hrs by agar well diffusion method
Outline: (§1)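 Mueller Hinton agar plates spread with bacteria (10⁶ cells/ml). Wells were filled with 50 µl of compound and incubated at 37 °C for 24–48 h. The inhibition zone diameter (mm) was measured with a transparent scale. Amoxicillin 5.0 mg/ml at 50 µl/well served as the positive control.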

Escherichia coli [2] = assay: Antibacterial activity against Escherichia coli ATCC 25922 after 24 hrs by agar well diffusion method; settings: ATCC 25922, 24 h
Pseudomonas aeruginosa [3] = assay: Antibacterial activity against Pseudomonas aeruginosa ATCC 27853 after 24 hrs by agar well diffusion method; settings: ATCC 27853, 24 h
Staphylococcus aureus [4] = assay: Antibacterial activity against Staphylococcus aureus ATCC 25923 after 24 hrs by agar well diffusion method; settings: ATCC 25923, 24 h
Bacillus spizizenii [5] = assay: Antibacterial activity against Bacillus subtilis ATCC 6633 after 24 hrs by agar well diffusion method; settings: ATCC 6633, 24 h
Escherichia coli [6] = assay: Antibacterial activity against Escherichia coli ATCC 25922 after 24 to 48 hrs by agar well diffusion method; outline: as §1
Pseudomonas aeruginosa [7] = assay: Antibacterial activity against Pseudomonas aeruginosa ATCC 27853 after 24 to 48 hrs by agar well diffusion method; outline: as §1
Staphylococcus aureus [8] = assay: Antibacterial activity against Staphylococcus aureus ATCC 25923 after 24 to 48 hrs by agar well diffusion method; outline: as §1

Structure (SMILES)	inhibition zone (IZ) (Bacillus spizizenii [1]) [mm]	MIC (Escherichia coli [2]) [µg/mL]	MIC (Pseudomonas aeruginosa [3]) [µg/mL]	MIC (Staphylococcus aureus [4]) [µg/mL]	MIC (Bacillus spizizenii [5]) [µg/mL]	inhibition zone (IZ) (Escherichia coli [6]) [mm]	inhibition zone (IZ) (Pseudomonas aeruginosa [7]) [mm]	inhibition zone (IZ) (Staphylococcus aureus [8]) [mm]
N#C/C(=C\c1cnc(Nc2ccc(Cl)cc2)nc1)c1nc2ccccc2s1	35	11.1 (≈ 28.5 µM)	11.1 (≈ 28.5 µM)	11.1 (≈ 28.5 µM)	20 (≈ 51.3 µM)	40	30	30
N#C/C(=C\c1cnc(N2CCOCC2)nc1)c1nc2ccccc2[nH]1	39	27.8 (≈ 83.6 µM)	27.8 (≈ 83.6 µM)	27.8 (≈ 83.6 µM)	27.8 (≈ 83.6 µM)	40	35	35
CN(C)c1ncc(/C=C(\C#N)c2nc3ccccc3s2)cn1	45	50 (≈ 163 µM)	35.8 (≈ 116 µM)	35.8 (≈ 116 µM)	50 (≈ 163 µM)	52	32	35
N#C/C(=C\c1cnc(N2CCOCC2)nc1)c1nc2ccccc2s1	39	35.8 (≈ 102 µM)	35.8 (≈ 102 µM)	27.8 (≈ 79.6 µM)	50 (≈ 143 µM)	40	30	32
N#C/C(=C\c1cnc(NCc2ccccc2)nc1)c1nc2ccccc2[nH]1	40	18 (≈ 51.1 µM)	18 (≈ 51.1 µM)	18 (≈ 51.1 µM)	25 (≈ 70.9 µM)	45	30	35
